Published values collected from several papers.
Protocols differ between the studies behind these lines.
Sample: plasma

NS(=O)(=O)OC[C@@H]1C[C@@H](n2ccc3c(N[C@H]4CCc5ccccc54)ncnc32)C[C@@H]1O
half-life (human; intravenous; 20 mg/m²; patients): 5.1 h

CC(C)n1c(Nc2cccnc2)nc2cnc(Nc3ccc(N4CCN(C)CC4)cc3)nc21
half-life (male human; oral; 150 mg; single dose): 36 h

CC[C@H](C)CCCCC(=O)N[C@@H](CCN)C(=O)N[C@H](C(=O)N[C@@H](CCN)C(=O)N[C@H]1CCNC(=O)[C@H]([C@@H](C)O)NC(=O)[C@H](CCN)NC(=O)[C@H](CCN)NC(=O)[C@H](CC(C)C)NC(=O)[C@@H](Cc2ccccc2)NC(=O)[C@H](CCN)NC1=O)[C@@H](C)O
half-life (human; intravenous; 0.75 mg/kg; single dose, infusion): 5.44 h

Cc1ccc(NC(=O)c2ccc(CN3CCN(C)CC3)cc2)cc1Nc1nccc(-c2cncc(-c3oncc3C)c2)n1
half-life (human; oral; 200 mg/day; multiple doses, steady state, healthy volunteers): 23.3 h

CNC(=O)n1ccc2cc(Oc3ccnc(NC(=O)c4ccc(C5CCN(CCO)CC5)cc4)c3)c(OCCOC)cc21
half-life (human; oral; 35 mg; single dose, fed, healthy volunteers): 28.3 h

Cc1ccc(C(=O)Nc2ccc(CN3CCN(C)CC3)c(C(F)(F)F)c2)cc1C#Cc1cnc2[nH]ncc2c1
half-life (human; oral; 40 mg; single dose, healthy volunteers): 26.1 h

COc1ccc([C@@H](O)c2cc(-c3ncnc4cc(N5CCOCC5)ccc34)c(F)cc2Cl)nn1
half-life (human; oral; 200 mg; single dose, patients): 3.94 h

Cn1cc(Nc2nc(N)nc(-c3cccc(-n4ccc5cc(C6CC6)cc(F)c5c4=O)c3CO)n2)cn1
half-life (human; oral; 300 mg; single dose, fasted, suspension): 9 h

NC(=S)NN=Cc1ncccc1N
half-life (human; oral; 150 mg): 1.5 h
